# Measured values as given in article PMC3258117 (Journal of Medicinal Chemistry, 2011).
# Where two headings read alike, the source gives them in different places.
# Key:
# [1] = Reduction potential by cyclic voltammetry; assay type: physicochemical; conditions: cyclic voltammetry relative to Ag/AgCl
# Method in brief: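 Half-wave reduction potentials (E1/2) measured by cyclic voltammetry against an Ag/AgCl reference electrode, using a carbon mesh working electrode and a Pt wire counter electrode. The supporting electrolyte was 0.1M tetrabutylammonium hexafluorophosphate (TBAPF6).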
# [2] = system: T. cruzi; conditions: 2 mg/kg/day for 50 days, mice, acute phase of infection; cited from earlier work
# [3] = 15 mg/kg given i.p. for 30 days; cited from earlier work
# [4] = system: L. donovani MHOM-ET-67/L82 axenic amastigotes; assay: In vitro growth inhibition of axenically cultured L. donovani amastigotes; assay type: cell-based, Leishmania donovani; conditions: SI = IC50 in L6 cells / IC50 in parasites
# [5] = system: T. cruzi Tulahuen C4 amastigotes; assay: In vitro growth inhibition of T. cruzi amastigotes in infected L6 myoblasts; assay type: cell-based, Trypanosoma cruzi; conditions: for activity designation against T. cruzi: classes by IC50 criteria of b15; for fold increase of T. cruzi IC50 compared to the nitro-containing analog: non-nitro triazoles 19 and 31 versus 17 and 29
# [6] = system: T.b. rhodesiense STIB 900 trypomastigotes; assay: In vitro growth inhibition of T. b. rhodesiense bloodstream form trypomastigotes; assay type: cell-based, Trypanosoma brucei rhodesiense; conditions: for activity designation against T.b. rhodesiense: classes by IC50 criteria of b15
# [7] = system: L6 cells (rat skeletal myoblasts); assay: Cytotoxicity assessment using L6 cells; assay type: cell-based; conditions: read-out: Cytotox. L6 IC-50
# [8] = cited from earlier work
# [9] = SI = IC50 in L6 cells / IC50 in parasites
compound,measurement,setting,value
"Cl.O=[N+]([O-])c1ncn(CCCNc2nc(-c3ccccc3)nc3ccccc23)n1 [Compound 20, N-[3-(3-Nitro-1H-1,2,4-triazol-1-yl)propyl]-2-phenyl-quinazolin-4-amine hydrochloride]",E1/2 reduction potential,[1]; in DMSO,-1.04 V
"Cl.O=[N+]([O-])c1ncn(CCCNc2c3ccccc3nc3ccccc23)n1 [Compound 1, 9-[(3-nitro-1H-1,2,4-triazolyl)-propylamino]acridine hydrochloride]",fraction of cures,[2],20%
same,peripheral parasite levels,[2],rapid and persistent drop
same,toxicity in vivo,[3],demonstrated toxicity
"Cc1cc(NCCCn2ccnc2[N+](=O)[O-])nc(N)n1.Cl [Compound 11, 6-Methyl-4-N-[3-(2-nitro-1H-imidazol-1-yl)propyl]-pyrimidin-2,4-diamine hydrochloride]",L. donovani axen. SI,[4],∼3
"Cl.O=[N+]([O-])c1ncn(CCCNCc2ccc(C(F)(F)F)cc2)n1 [Compound 37, [3-(3-Nitro-1H-1,2,4-triazol-1-yl)propyl]({[4-(trifluoromethyl)phenyl]methyl})amine hydrochloride]",activity designation against T. cruzi,[5],active
"Cl.Cl.O=[N+]([O-])c1ncn(CCCN2CCN(Cc3ccc(C(F)(F)F)cc3)CC2)n1 [Compound 40, 1-[3-(3-Nitro-1H-1,2,4-triazol-1-yl)propyl]-4-{[4-(trifluoromethyl)phenyl]methyl}piperazine dihydrochloride]",SI,"[5]; Table 2, T. cruzi, IC50 in L6 cells / IC50 in parasites",>562
"Cl.O=[N+]([O-])c1nccn1CCCNc1nc(-c2ccccc2)nc2ccccc12 [Compound 8, N-[3-(2-Nitro-1H-imidazol-1-yl)propyl]-2-phenylquinazolin-4-amine hydrochloride]",E1/2 reduction potential,[1]; in DMSO,-1.03 V
"6-Methyl-4-N-[3-(2-nitro-1H-1,2,4-triazol-1-yl)propyl]-pyrimidin-2,4-diamine hydrochloride [Compound 22]",T.b.rhodesiense SI,[6]; [9],>131
same,IC50,[7],> 286 µM
same,T. cruzi SI,[5]; [9],>8
same,activity designation against T. cruzi,[5],moderately active (IC50 = 4.0-60 μM)
same,L. donovani axen. SI,[4],∼3
"Cl.O=[N+]([O-])c1ncn(CCCN(Cc2ccc(C(F)(F)F)cc2)Cc2ccc(C(F)(F)F)cc2)n1 [Compound 38, [3-(3-Nitro-1H-1,2,4-triazol-1-yl)propyl]bis({[4-(trifluoromethyl)phenyl]methyl})amine hydrochloride]",activity designation against T.b. rhodesiense,[6],active
same,activity designation against T. cruzi,[5],active
same,E1/2 reduction potential,[1]; in DMSO,-1.06 V
"Cl.FC(F)(F)c1cc(CNCCCCn2cncn2)cc(C(F)(F)F)c1 [Compound 31, {[3,5-bis(Trifluoromethyl)phenyl]methyl}[4-(1H-1,2,4-triazol-1-yl)butyl]amine hydrochloride]",fold increase of T. cruzi IC50 compared to the nitro-containing analog,[5],730 fold
"Cl.Cl.O=[N+]([O-])c1nccn1CCCN1CCN(Cc2ccc(C(F)(F)F)cc2)CC1 [Compound 39, 1-[3-(2-Nitro-1H-imidazol-1-yl)propyl]-4-{[4-(trifluoromethyl)phenyl]methyl}piperazine dihydrochloride]",L. donovani axen. SI,[4],∼1
"Cl.O=[N+]([O-])c1ncn(CCCCNc2ccnc3cc(Cl)ccc23)n1 [Compound 17, 7-Chloro-N-[4-(3-nitro-1H-1,2,4-triazol-1-yl)butyl]quinolin-4-amine hydrochloride]",activity designation against T.b. rhodesiense,[6],active
same,E1/2 reduction potential,[1]; in CH3CN,-1.18 V
"Cl.Clc1ccc2c(NCCCCn3cncn3)ccnc2c1 [Compound 19, 7-Chloro-N-[4-(1H-1,2,4-triazol-1-yl)butyl]quinolin-4-amine]",fold increase of T. cruzi IC50 compared to the nitro-containing analog,[5],658 fold
same,L. donovani axen. SI,[4],∼1
"Cl.O=[N+]([O-])c1ncn(CCCNCc2cc(C(F)(F)F)cc(C(F)(F)F)c2)n1 [Compound 29, {[3,5-bis(Trifluoromethyl)phenyl]methyl}[3-(3-nitro-1H-1,2,4-triazol-1-yl)propyl]amine hydrochloride]",activity designation against T. cruzi,[5],active
same,E1/2 reduction potential,[1]; in DMSO,-1.07 V
"O=C1C(Cl)=C(NCCCn2cnc([N+](=O)[O-])n2)C(=O)c2ccccc21 [Compound 25, 2-Chloro-3-{[3-(3-nitro-1H-1,2,4-triazol-1-yl)propyl]amino}-1,4-dihydronaphthalene-1,4-dione]",fold greater effect on T. cruzi growth than 2-nitroimidazole counterpart,[5]; 3-nitrotriazole versus its 2-nitroimidazole analog,2 fold
Cl.O=[N+]([O-])c1nccn1CCCNCc1cc(C(F)(F)F)cc(C(F)(F)F)c1 [Compound 26],L. donovani axen. SI,[4],∼2
"Cl.Cl.O=[N+]([O-])c1ncn(CCCCN2CCN(Cc3ccc(C(F)(F)F)cc3)CC2)n1 [Compound 41, 1-[4-(3-Nitro-1H-1,2,4-triazol-1-yl)butyl]-4-{[4-(trifluoromethyl)phenyl]methyl}piperazine dihydrochloride]",E1/2 reduction potential,[1]; in DMSO,-1.04 V
"CC1CS(=O)(=O)CCN1/N=C/c1ccc([N+](=O)[O-])o1 (centres unmarked) [Nifurtimox, 4-(5-nitrofurfurylidenamino)-3-methylthio-morpholine-1,1-dioxide]",E1/2 reduction potential,[8],-0.88 V
"Cl.Cl.O=[N+]([O-])c1ncn(CCCN2CCN(c3ccc(C(F)(F)F)cc3)CC2)n1 [Compound 42, 1-[3-(3-Nitro-1H-1,2,4-triazol-1-yl)propyl]-4-[4-(trifluoromethyl)phenyl]piperazine dihydrochloride]",fold increased antichagasic activity compared to 40 and 41,[5]; T. cruzi in vitro,about 10 fold
